ChEMBL document CHEMBL1124666, “Novel linked antiviral and antitumor agents related to netropsin and distamycin: synthesis and biological evaluation” (1989)
Values after ≈ are worked out from the molar mass of the structure shown.

Tests used:
Vaccinia virus [1] = assay: Minimum inhibitory concentration against vaccinia virus in primary rabbit kidney cell cultures of experiment 1; format: functional; details: Orthopoxvirus vaccinia
[2] = Inhibition of Moloney Murine Leukemia Associated Reverse Transcriptase; format: functional, Mus musculus
Vaccinia virus [3] = assay: Minimum cytotoxic concentration against vaccinia virus embryonic skin muscle cell cultures; format: functional; details: Orthopoxvirus vaccinia
Vaccinia virus [4] = assay: Minimum inhibitory concentration against Vaccinia virus; format: functional; details: Orthopoxvirus vaccinia
Human alphaherpesvirus 2 = assay: Minimum inhibitory concentration against Herpes simplex virus 2(G); format: functional
Vaccinia virus [5] = assay: Minimum cytotoxic concentration against vaccinia virus in primary rabbit kidney cell cultures; format: functional; details: Orthopoxvirus vaccinia
Vaccinia virus [6] = assay: Minimum inhibitory concentration against vaccinia virus in Vero cell cultures of experiment 1; format: functional; details: Orthopoxvirus vaccinia
Vaccinia virus [7] = assay: (§1) Minimum inhibitory concentration against vaccinia virus in primary rabbit kidney cell cultures of experiment 2; format: functional, Orthopoxvirus vaccinia; details: Orthopoxvirus vaccinia; read-out: MIC
FM3A = assay: Inhibitory effect on the proliferation of murine mammary carcinoma (FM3A ) cells; format: functional; details: Mus musculus, read-out: ID50 (the source's name)
[8] = tested on: Vesicular stomatitis virus; assay: Minimum inhibitory concentration against Vesicular stomatitis virus; format: functional
[9] = Minimum cytotoxic concentration in primary rabbit kidney (PRK) cell cultures; format: functional, Oryctolagus cuniculus
P388 = assay: Inhibitory effect on the proliferation of murine leukemia (P388) cells; format: functional; details: Mus musculus, read-out: ID50 (the source's name)
Vaccinia virus [10] = assay: Minimum cytotoxic concentration against vaccinia virus in Vero cell cultures; format: functional; details: Orthopoxvirus vaccinia
L1210 = assay: Inhibitory effect on the proliferation of murine leukemia (L1210 ) cells; format: functional; details: Mus musculus, read-out: ID50 (the source's name)
Vaccinia virus [11] = assay: Minimum cytotoxic concentration against vaccinia virus in HeLa cell cultures; format: functional; details: Orthopoxvirus vaccinia
Calf thymus DNA = assay: Relative binding constant to calf thymus DNA; format: nucleic-acid assay; details: Bos taurus
Method in brief: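 Ethidium displacement: Tris-EDTA buffer pH 8 with 1.3 μM ethidium bromide and calf thymus DNA (1.35 μM final); drug aliquots added, fluorescence read after a few minutes' equilibration (excitation 525 nm, emission 600 nm). Drug level giving 50% fluorescence decrease converted to relative binding constant taking ethidium binding constant as 10^7 M-1.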

Vaccinia virus [12] = assay: Minimum inhibitory concentration against vaccinia virus in Vero cell cultures of experiment 2; format: functional; details: Orthopoxvirus vaccinia
Raji = assay: Inhibitory effect on the proliferation of human B lymphoblast (Raji ) cells; format: functional; details: read-out: ID50 (the source's name)
Vaccinia virus [13] = assay: Minimum inhibitory concentration against vaccinia virus embryonic skin muscle cell cultures; format: functional; details: Orthopoxvirus vaccinia
[14] = Inhibitory effect on the proliferation of human T-lymphoblast (Molt/4F ) cells; format: functional; details: read-out: ID50 (the source's name)
Vaccinia virus [15] = assay: as §1; format: functional; details: Orthopoxvirus vaccinia
Human alphaherpesvirus 1 = assay: Minimum inhibitory concentration against Herpes simplex virus 1(KOS); format: functional

SMILES	MIC (Vaccinia virus [1]) [µg/mL]	ID50 [2] [µg/mL]	MCC (Vaccinia virus [3]) [µg/mL]	MIC (Vaccinia virus [4]) [µg/mL]	MIC (Human alphaherpesvirus 2) [µg/mL]	MCC (Vaccinia virus [5]) [µg/mL]	MIC (Vaccinia virus [6]) [µg/mL]	MIC (Vaccinia virus [7]) [µg/mL]	IC50 (FM3A) [µg/mL]	MIC [8] [µg/mL]	MCC [9] [µg/mL]	IC50 (P388) [µg/mL]	MCC (Vaccinia virus [10]) [µg/mL]	IC50 (L1210) [µg/mL]	MCC (Vaccinia virus [11]) [µg/mL]	Binding constant (Calf thymus DNA) [M⁻¹]	MIC (Vaccinia virus [12]) [µg/mL]	MIC (Vaccinia virus [13]) [µg/mL]	MIC (Vaccinia virus [15]) [µg/mL]	MIC (Human alphaherpesvirus 1) [µg/mL]	further results
Cl.Cl.Cn1cc(NC(=O)c2cc(NC(=O)CCCCCCC(=O)Nc3cc(C(=O)Nc4cc(C(=O)NCCC(=N)N)n(C)c4)n(C)c3)cn2C)cc1C(=O)NCCC(=N)N	0.7	21.3	> 200	0.2	> 10	> 40	7	2	3.15	> 10	>10	0.7	> 40	3.34	> 200	2.5e+07	7	0.07	2	> 10	IC50 (Raji): 2.14 µg/mL; IC50 [14]: 1.74 µg/mL
Cl.Cl.Cn1cc(NC(=O)c2cc(NC(=O)c3cc(NC(=O)CCC(=O)Nc4cc(C(=O)Nc5cc(C(=O)Nc6cc(C(=O)NCCC(=N)N)n(C)c6)n(C)c5)n(C)c4)cn3C)cn2C)cc1C(=O)NCCC(=N)N	> 4	>400	> 4	–	–	> 4	> 4	> 10	4.29	–	–	> 20	> 4	> 100	> 20	–	> 4	> 4	> 4	–	IC50 (Raji): 41.4 µg/mL; IC50 [14]: 2.85 µg/mL
Cl.Cl.Cn1cc(NC(=O)c2cc(NC(=O)CCCC(=O)Nc3cc(C(=O)Nc4cc(C(=O)NCCC(=N)N)n(C)c4)n(C)c3)cn2C)cc1C(=O)NCCC(=N)N	20	39.9	400	7	200	> 200	70	40	> 100	> 200	>200	6.4	> 400	> 100	> 400	1.8e+07	150	7	20	> 200	IC50 (Raji): > 100 µg/mL; IC50 [14]: > 100 µg/mL
Cn1cc(NC(=O)c2cc(NC(=O)c3cc(NC=O)cn3C)cn2C)cc1C(=O)NCCC(=N)N [STALLIMYCIN]	–	–	–	–	–	–	–	–	31 (≈ 64.4 µM)	–	–	> 20	–	27 (≈ 56.1 µM)	–	8e+06	–	–	–	–	IC50 (Raji): 24 µg/mL (≈ 49.8 µM)
Cl.Cl.Cn1cc(NC(=O)c2cc(NC(=O)CCCCC(=O)Nc3cc(C(=O)Nc4cc(C(=O)NCCC(=N)N)n(C)c4)n(C)c3)cn2C)cc1C(=O)NCCC(=N)N	100	57.2	100	0.7	> 10	> 40	1	0.7	57.8	> 10	>40	1.05	> 400	24.3	> 400	1e+07	2	7	2	> 10	IC50 (Raji): 13.3 µg/mL; IC50 [14]: 5.62 µg/mL
Cl.Cl.Cn1cc(NC(=O)c2cc(NC(=O)CCCCCCCC(=O)Nc3cc(C(=O)Nc4cc(C(=O)NCCC(=N)N)n(C)c4)n(C)c3)cn2C)cc1C(=O)NCCC(=N)N	7	34.2	> 100	0.2	> 40	> 100	40	20	32	> 100	>100	0.75	> 200	10.8	> 200	9e+06	70	0.7	7	> 40	IC50 (Raji): 4.36 µg/mL; IC50 [14]: 3.3 µg/mL
Nc1ncnc2c1ccn2[C@@H]1O[C@H](CO)[C@@H](O)[C@H]1O [TUBERCIDIN]	> 0.1	–	> 0.1	> 0.1	> 0.4	> 0.4	0.02 (≈ 0.0751 µM)	0.2 (≈ 0.751 µM)	–	0.2 (≈ 0.751 µM)	>1	–	> 0.4	–	> 1	–	0.02 (≈ 0.0751 µM)	0.07 (≈ 0.263 µM)	0.2 (≈ 0.751 µM)	> 0.4	–
Cl.Cl.Cn1cc(NC(=O)c2cc(NC(=O)CCCCCC(=O)Nc3cc(C(=O)Nc4cc(C(=O)NCCC(=N)N)n(C)c4)n(C)c3)cn2C)cc1C(=O)NCCC(=N)N	7	72.5	200	2	70	> 200	20	20	> 100	> 200	400	4.4	> 200	> 100	> 200	1.2e+07	20	0.7	7	150	IC50 (Raji): 11.1 µg/mL; IC50 [14]: 5.74 µg/mL
NC(=O)c1ncn([C@@H]2O[C@H](CO)[C@@H](O)[C@H]2O)n1 [RIBAVIRIN]	20 (≈ 81.9 µM)	–	> 400	20 (≈ 81.9 µM)	300 (≈ 1230 µM)	> 400	7 (≈ 28.7 µM)	20 (≈ 81.9 µM)	–	> 400	>400	–	> 400	–	> 400	–	20 (≈ 81.9 µM)	70 (≈ 287 µM)	7 (≈ 28.7 µM)	> 400	–
Nc1nccc2c1ncn2[C@@H]1C[C@H](CO)[C@@H](O)[C@H]1O [3-DEAZAARISTEROMYCIN A]	2 (≈ 7.57 µM)	–	> 400	2 (≈ 7.57 µM)	300 (≈ 1140 µM)	> 400	0.2 (≈ 0.757 µM)	0.7 (≈ 2.65 µM)	–	0.7 (≈ 2.65 µM)	>400	–	> 200	–	> 400	–	0.2 (≈ 0.757 µM)	2 (≈ 7.57 µM)	2 (≈ 7.57 µM)	> 400	–
Cn1cc(NC(=O)c2cc(NC(=O)CNC(=N)N)cn2C)cc1C(=O)NCCC(=N)N	–	–	–	–	–	–	–	–	–	–	–	–	–	–	–	1.9e+07	–	–	–	–	–
Cn1cc(NC(=O)c2cc(NC(=O)CCC(=O)Nc3cc(C(=O)Nc4cc(C(=O)NCCC(=N)N)n(C)c4)n(C)c3)cn2C)cc1C(=O)NCCC(=N)N	–	–	–	–	–	–	–	–	–	–	–	–	–	–	–	7.2e+07	–	–	–	–	–
O=C(O)C1=CC(=C(c2ccc(O)c(C(=O)O)c2)c2ccc(O)c(C(=O)O)c2)C=CC1=O [AURINTRICARBOXYLIC ACID]	–	1.42 (≈ 3.36 µM)	–	–	–	–	–	–	–	–	–	–	–	–	–	–	–	–	–	–	–
